Assay outcomes (PubChem BioAssay)
CXCR6 inh: CXCR6 receptor inhibitors, primary screen, cell-based, beta-arrestin, luminescence, CHO-K1 PathHunter, 1536-well. inhibition, % at 20 µM. actives 0.36% (n = 360,000). AID 602244, 2012; in the data active = inhibition above about 34%, passing the limit was not always enough;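 note: antagonist mode with CXCL16 agonist at 10 nM final; 0% = 10 nM CXCL16 with DMSO and 100% = unstimulated wells without agonist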
APOBEC3G inh: APOBEC3G DNA deaminase inhibitors, primary screen, biochemical, fluorescence, single-stranded DNA substrate, uHTS; actives 0.28% (n = 330,000); DNA dC->dU-editing enzyme APOBEC-3G (Homo sapiens), Q9HC16; AID 493012, 2011; recombinant A3G, ssDNA deamination FAM/TAMRA fluorescence; inhibition, % at 20 µM;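 active = inhibition of at least 40% at 20 µM, with no more than 30% in the related APOBEC3A deaminase screen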;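 note: plate controls were DMSO wells with A3G for no effect and wells lacking A3G enzyme for full effect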
Target sequence (Q9HC16 whole entry, looked up): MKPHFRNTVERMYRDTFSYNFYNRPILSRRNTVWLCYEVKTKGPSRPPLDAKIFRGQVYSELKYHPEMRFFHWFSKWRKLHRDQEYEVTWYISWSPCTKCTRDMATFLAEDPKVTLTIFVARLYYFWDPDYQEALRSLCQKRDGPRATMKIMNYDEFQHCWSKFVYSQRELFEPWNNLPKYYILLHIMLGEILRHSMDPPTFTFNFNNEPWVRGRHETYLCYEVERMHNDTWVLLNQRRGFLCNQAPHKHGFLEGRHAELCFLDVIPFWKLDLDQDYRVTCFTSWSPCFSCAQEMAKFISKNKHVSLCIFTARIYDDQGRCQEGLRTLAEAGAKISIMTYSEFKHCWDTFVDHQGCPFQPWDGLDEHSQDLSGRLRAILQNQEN
APJ antagonist: antagonists of human apelin receptor APJ, primary screen, CHO-K1 cells, beta-arrestin complementation, luminescence | inhibition, % at 20 µM | actives 0.32% (n = 330,000) | AID 2521, 2010;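 active = inhibition above about 40% at 20 µM, limit read from the data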;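 note: cells challenged with 10 nM apelin-13 agonist together with compound; plate controls were apelin-13 plus DMSO wells for no effect and DMSO wells lacking apelin-13 for full effect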
A3A deaminase: APOBEC3A ssDNA deaminase inhibitors, primary screen, selectivity assay for APOBEC3G inhibitor project, biochemical, FAM/TAMRA oligo cleavage fluorescence. DNA dC->dU-editing enzyme APOBEC-3A (Homo sapiens), P31941. recombinant A3A, FAM/TAMRA ssDNA deamination fluorescence. inhibition, % at 20 µM. actives 0.41% (n = 330,000). AID 493011, 2011;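 active = at least 40% inhibition at 20 µM here, with at most 30% in a related deaminase screen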;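 note: plate controls were A3A with DMSO for no effect and wells lacking A3A enzyme for full effect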
CCR6 antagonist: CCR6 receptor antagonists, primary screen, cell-based, CHO-K1, luminescence, beta-arrestin, uHTS; actives 0.49% (n = 340,000); inhibition, % at 20 µM; CHO-K1 CCR6 PathHunter beta-arrestin, CCL20-stimulated; AID 493098, 2011; C-C chemokine receptor type 6 (Homo sapiens), P51684;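 active = compounds whose inhibition of the agonist-driven luminescence signal at 20 µM reaches about 50%, limit read from the data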;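 note: cells stimulated with CCL20 at 14 nM final; plate controls were DMSO with CCL20 for no effect and DMSO without agonist for full effect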
APJ agonist: agonists of human apelin receptor APJ, primary screen, CHO-K1 cells, PathHunter beta-arrestin, luminescence; 0% DMSO wells, 100% apelin; P35414; actives 0.11% (n = 330,000); AID 2520, 2010; activation, % at 20 µM;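 active = activation more than six SD over the plate average, tested at 20 µM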;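 note: 0% = DMSO alone and 100% = apelin-13 at 10 nM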
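Assay system: CHO-K1 cells stably expressing ProLink-tagged human APJ and arrestin–beta-gal acceptor. Compound dosing: 20 µM single point, 1% DMSO. Times: 16-18 h seeding, 90 min dark compound exposure, 60 min detection. Detection: beta-gal luminescence. Evaluation: APJ–arrestin association signal. Controls: negative DMSO alone, positive Apelin-13 at 10 nM.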
APOBEC3G confirm: APOBEC3G deaminase inhibitor retest, confirmation, biochemical, fluorescence, single-stranded DNA substrate, single concentration | AID 493152, 2011 | actives 72% (n = 890) | recombinant A3G ssDNA deaminase, UDG/FAM-TAMRA fluorescence | shares compounds with APOBEC3G inh | inhibition, % at 20 µM;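 active = inhibition reaching a set limit in any replicate at 20 µM, the limit being 80% of the first screen's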
UDG A3G counter: E. coli UDG inhibitors, confirmation, counter-screen for APOBEC3G inhibitor project, biochemical, single concentration, fluorescence, FAM/TAMRA oligo; shares compounds with APOBEC3G inh; UDG counterscreen; inhibition, % at 20 µM; 710 tested, under 10 active;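 active = compounds giving 40% or more inhibition at 20 µM in any one of the three replicates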;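 note: plate controls were DMSO wells with UDG and oligo for no effect and DMSO wells lacking both for full effect; inhibitors lower the FAM signal released by uracil excision and alkaline cleavage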
Target sequence (P12295 whole entry, looked up): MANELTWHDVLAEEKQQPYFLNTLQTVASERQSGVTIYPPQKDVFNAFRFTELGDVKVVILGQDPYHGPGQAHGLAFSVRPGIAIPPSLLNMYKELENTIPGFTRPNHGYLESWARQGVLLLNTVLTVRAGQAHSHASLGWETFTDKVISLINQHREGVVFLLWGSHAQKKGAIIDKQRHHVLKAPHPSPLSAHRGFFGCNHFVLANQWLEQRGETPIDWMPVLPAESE
* hit, by the source's call; nt = no result given. Shown are actives, neighbours in structure and some others; about 1.4% of the full set was active somewhere.

SMILES	CXCR6 inh	APOBEC3G inh	APJ antagonist	A3A deaminase	CCR6 antagonist	APJ agonist	APOBEC3G confirm	UDG A3G counter
COC(=O)Nc1ccc(S(=O)(=O)N2CCCCC2C(=O)NCc2ccco2)cc1 (stereo unspecified)	0	63*	4	1	1	-4	2	nt
Cc1n[nH]c(=S)n1/N=C/c1ccc(-c2ccccc2[N+](=O)[O-])o1	-21	45*	-3	-5	13	2	68*	-6
COc1ccc(S(N)(=O)=O)cc1C(=O)NNC(=O)C1COc2ccccc2O1 (stereo unspecified)	1	-2	-6	4	5	-3	nt	nt
C[C@H]1c2cccc(O)c2C(=O)C2C(=O)C3(O)C(=O)C(C(N)=O)C(=O)[C@@H](N(C)C)[C@@H]3[C@@H](O)[C@@H]21 (stereo partly specified)	1	-1	-2	2	9	1	nt	nt
N/C(=N\OC(=O)c1cc(-c2ccccc2)nc2ccccc12)c1cccnc1	-9	-7	-43	-1	-13	10	nt	nt
Cc1ccc(C(=O)c2c(NC(=O)CSc3nnc(N)s3)sc3c2CCCC3)cc1	4	45*	-15	0	25	0	-3	nt
O=S(=O)(Nc1ccc(Cl)cc1)c1ccc(N2CCOCC2)c(NC(=S)NC2CC2)c1	6	46*	17	1	-7	-4	32*	2
O=C(CCNC(=O)C1CCN(S(=O)(=O)c2ccccc2)CC1)Nc1cccc(C(F)(F)F)c1	3	-1	9	2	16	-3	nt	nt
COCc1cc(C)c(C#N)c(=S)[nH]1	3	80*	4	2	3	7	79*	-3
CCCCC[C@H](O)/C=C/C1C(=O)C=C[C@H]1C/C=C\CCCC(=O)OC (stereo partly specified)	-4	nt	nt	nt	16	nt	nt	nt
COc1ccc(S(=O)(=O)NCC(c2cccnc2)N2CCN(C)CC2)cc1OC (stereo unspecified)	0	-2	7	4	-2	1	nt	nt
O=C1[C@H]2[C@@H](c3ccc(F)cc3)N3C(=O)N(c4cccc(F)c4)C(=O)[C@@]3(Cc3ccc(Cl)cc3)[C@H]2C(=O)N1C1CCCCC1	5	-2	-53	-1	-1	-2	nt	nt
CC(=O)Oc1ccc(N2C(=O)C3C(C2=O)C2(C)C=CC3(C)O2)cc1 (stereo unspecified)	nt	47*	13	0	nt	-2	49*	nt
COc1cc(C(=O)Nc2nnc(C)s2)c([N+](=O)[O-])cc1OC	4	-9	8	-3	4	-1	nt	nt
CCOc1ccc(Cl)cc1-c1cc(C(=O)NC2CCCCC2)[nH]n1	-1	nt	nt	nt	nt	nt	nt	nt
CC(=O)Nc1cc(C(=O)OCC(=O)c2ccc(C)cc2)ccc1C	26	-8	-6	-4	-19	-2	nt	nt
CC(C)Cc1cc(C(C)(C)C)ccc1OC(=S)N(C)C	-4	-8	2	-1	17	-6	nt	nt
Cc1ccc(N2CSC3=C(C#N)C(c4cccs4)CC(=O)N3C2)cc1 (stereo unspecified)	-4	45*	4	13	10	-1	59*	-2
CCOc1cc(/C=C2\CCCc3c2nc2ccccc2c3C(=O)O)ccc1OC	-11	48*	-68	21	-5	9	18	nt
O=C(Cc1ccccc1)N/N=C/c1cccc([N+](=O)[O-])c1	-12	-3	5	0	-3	-4	nt	nt
COc1ccc(C(=O)COC(=O)c2cccnc2Cl)c(OC)c1	-10	0	4	8	12	-5	nt	nt
COc1ccc(N2CCN(C(=O)COC(=O)CC(NC(N)=O)c3ccc(Cl)cc3)CC2)cc1 (stereo unspecified)	-1	nt	nt	nt	nt	nt	nt	nt
CC(C)(C)c1ccc(S(=O)(=O)NNC(=O)c2cc3ccccc3[nH]2)cc1	6	-6	9	-4	0	3	nt	nt
Nc1nnc(SC2CC(=O)N(c3ccccc3)C2=O)s1 (stereo unspecified)	15	42*	0	0	-16	0	25	nt
Cc1cc(-c2n[nH]c(=S)n2/N=C/c2ccccc2[N+](=O)[O-])n[nH]1	-6	61*	-26	-5	-23	3	82*	-2
SMILES	CXCR6 inh	APOBEC3G inh	APJ antagonist	A3A deaminase	CCR6 antagonist	APJ agonist	APOBEC3G confirm	UDG A3G counter
CCOC(=O)c1sc(=S)n(-c2cc(OC)ccc2OC)c1N	-6	60*	-1	3	8	-2	27	nt
Nn1c(-c2cccc(Br)c2)n[nH]c1=S	-21	59*	8	-19	1	-4	80*	-4
S=c1[nH]nc(-c2ccccc2)n1/N=C/c1cccc(Cl)c1	9	17	19	-6	8	0	nt	nt
S=c1[nH]nc(C2CCCCC2)n1/N=C/c1ccccn1	12	51*	-12	-4	13	-1	79*	4
Cn1c(-c2cc3c(C(F)(F)F)nn(C)c3s2)n[nH]c1=S	5	53*	9	-2	13	-4	77*	1
CCn1c(-c2cc3c(C(F)(F)F)nn(C)c3s2)n[nH]c1=S	9	41*	18	-8	11	-1	63*	-2
COc1cc(/C=N/n2c(-c3n[nH]c4c3CCC4)n[nH]c2=S)cc(OC)c1O	8	54*	9	-1	14	2	68*	-2
O=[N+]([O-])c1cccnc1S(=O)(=O)c1ccccc1	8	-2	2	1	19	0	nt	nt
Cc1ccc(C(=O)CSc2nnnn2C(C)C)c(C)c1	-9	54*	-12	-3	19	-11	4	-2
Cn1c(=O)n(C)c2cc(S(=O)(=O)Nc3ccccc3C(=O)O)ccc21	-3	56*	-11	4	11	0	3	nt
CCOc1ccc(C(=O)NCC(=O)NCC(c2ccc(OC)cc2)N2CCOCC2)cc1OCC (stereo unspecified)	5	-11	17	-3	8	-4	nt	nt
